Converted amounts (≈) assume the structure as drawn. The source made the active and inactive calls. The rule behind the calls is not given here.
Assays:
[1] = tested on: Mycobacterium tuberculosis; experiment: Antibacterial activity against Mycobacterium tuberculosis H37Rv (ATCC 27294) assessed as inhibition of bacterial growth incubated for 14 days; type: functional; settings: 336 h, time 14 day
In short: (§1)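 Micromethod MIC in Sula's semisynthetic medium. MIC is the lowest concentration inhibiting >99% of the mycobacterial population. Isoniazid was the standard drug.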

[2] = tested on: Mycobacterium tuberculosis; experiment: Antibacterial activity against Mycobacterium tuberculosis H37Rv assessed as inhibition of bacterial growth by micro-broth dilution method; type: functional; in short: as §1
[3] = tested on: Mycobacterium tuberculosis; experiment: (§2) Antimycobacterial activity against isoniazid/ethambutol/rifampin/streptomycin/amikacin/gentamicin/clofazimine/ofloxacin […] MDR/XDR clinical isolate Mycobacterium tuberculosis 7357/1998 assessed as inhibition of mycobacterial growth measured after 14 to 21 days of incubation by Sulas semisynthetic medium based assay; type: functional, organism-based; settings: time 14-21 day
In short: (§3)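 Clinical MDR/XDR M. tuberculosis isolates were tested by the Sula's semisynthetic medium micromethod. Compounds in DMSO at 1000 to 0.5 μmol/L, in twofold-type steps. Incubation at 37 °C, read at 14 and 21 days. MIC99 is the lowest concentration inhibiting >99% of growth. Drug resistance or susceptibility of each isolate is to amikacin, clofazimine, gentamicin, ofloxacin, streptomycin and the others listed.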

[4] = tested on: Mycobacterium tuberculosis; experiment: as §2, with “234/2005” for “7357/1998”; type: functional, organism-based; settings: time 14-21 day; in short: as §3
[5] = tested on: Mycobacterium tuberculosis; experiment: as §2, with “9449/2007” for “7357/1998”; type: functional, organism-based; settings: time 14-21 day; in short: as §3
[6] = tested on: Mycobacterium tuberculosis; experiment: as §2, with “PRAHA 4” for “7357/1998”; type: functional, organism-based; settings: time 14-21 day; in short: as §3
[7] = tested on: Mycobacterium tuberculosis; experiment: as §2, with “8666/2010” for “7357/1998”; type: functional, organism-based; settings: time 14-21 day; in short: as §3
[8] = tested on: Mycobacterium tuberculosis; experiment: as §2, with “PRAHA 1” for “7357/1998”; type: functional, organism-based; settings: time 14-21 day; in short: as §3
[9] = tested on: Mycobacterium tuberculosis; experiment: Antitubercular activity against Mycobacterium tuberculosis CNCTC My 331/88 (H37Rv) assessed as inhibition of bacterial growth measured after 21 days of incubation by Sulas semisynthetic medium based assay; type: functional; settings: 504 h, time 21 day; in short: as §1
[10] = tested on: Mycobacterium tuberculosis; experiment: Antitubercular activity against Mycobacterium tuberculosis CNCTC My 331/88 (H37Rv) assessed as inhibition of bacterial growth measured after 14 days of incubation by Sulas semisynthetic medium based assay; type: functional; settings: 336 h, time 14 day; in short: as §1
[11] = tested on: Mycobacterium kansasii; experiment: Antitubercular activity against Mycobacterium kansasii CNCTC My 235/80 assessed as inhibition of bacterial growth measured after 7 days of incubation by Sulas semisynthetic medium based assay; type: functional; settings: CNCTC My 235/80, 168 h, time 7 day
In short: (§4)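 Micromethod in Sula's semisynthetic medium. MIC is the lowest concentration inhibiting >99% of the mycobacterial population. Isoniazid was the standard.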

[12] = tested on: Mycobacterium kansasii; experiment: Antitubercular activity against Mycobacterium kansasii CNCTC My 235/80 assessed as inhibition of bacterial growth measured after 21 days of incubation by Sulas semisynthetic medium based assay; type: functional; settings: CNCTC My 235/80, 504 h, time 21 day; in short: as §4
[13] = tested on: Staphylococcus aureus; experiment: Antibacterial activity against Staphylococcus aureus C1947 assessed as inhibition of bacterial growth incubated for 24 to 48 hrs by microdilution broth method; type: functional, organism-based; settings: time 24-48 hrs
In short: (§5)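 Clinical isolates kept at –70 °C and subcultured twice on Mueller-Hinton agar, using the second subculture. Broth microdilution in Mueller-Hinton broth at pH 7.4 with two-fold serial compound dilutions and DMSO ≤1% final. Inoculum was 10 μL of a 1.5 × 10⁸ CFU/mL suspension. Incubated at 36 °C ± 1 °C and read at 24 h and 48 h. MIC taken as 95% growth inhibition.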

[14] = tested on: Escherichia coli; experiment: Antibacterial activity against Escherichia coli A1235 assessed as inhibition of bacterial growth incubated for 24 to 48 hrs by microdilution broth method; type: functional, organism-based; settings: time 24-48 hrs; in short: as §5
[15] = Selectivity index, ratio of IC50 for cytotoxicity against human HepG2 cells by MTT assay to MIC99 for antitubercular activity against Mycobacterium tuberculosis CNCTC My 331/88 (H37Rv) assessed as inhibition of bacterial growth measured after 14 days of incubation; type: functional; settings: time 14 day
In short: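 HepG2 cells, 15 × 10³/well, were attached overnight and exposed 24 h to serial dilutions (DMSO ≤1%). Read by MTT at 0.5 mg/mL for 1 h and 570 nm. IC50 from 4-parameter regression, three independent experiments in triplicate. SI is HepG2 IC50 divided by H37Rv MIC99.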

[16] = tested on: Mycobacterium avium; experiment: Antitubercular activity against Mycobacterium avium CNCTC My 330/88 assessed as inhibition of bacterial growth measured after 21 days of incubation by Sulas semisynthetic medium based assay; type: functional; settings: CNCTC My 330/88, 504 h, time 21 day
In short: (§6)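 M. avium was tested by the micromethod in Sula's semisynthetic medium. Compounds in DMSO at 1000 to 0.5 μmol/L. Incubation at 37 °C, read at 14 and 21 days. MIC is the lowest concentration giving >99% growth inhibition.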

[17] = tested on: Klebsiella pneumoniae; experiment: Antibacterial activity against ESBL negative Klebsiella pneumoniae C1950 assessed as inhibition of bacterial growth incubated for 24 to 48 hrs by microdilution broth method; type: functional, organism-based; settings: time 24-48 hrs; in short: as §5
[18] = tested on: Staphylococcus aureus; experiment: Antibacterial activity against methicilin-resistant Staphylococcus aureus C1923 assessed as inhibition of bacterial growth incubated for 24 to 48 hrs by microdilution broth method; type: functional, organism-based; settings: time 24-48 hrs
In short: (§7)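 Clinical isolates, stored at −70 °C, were passaged twice on Mueller-Hinton agar. Broth microdilution in Mueller-Hinton broth, pH 7.4, with twofold serial dilutions. DMSO was at most 1% final. Inoculum 1.5 × 10⁸ CFU/mL suspension. MIC is 95% growth inhibition, read after 24 and 48 h at 36 °C.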

[19] = tested on: Klebsiella pneumoniae; experiment: Antibacterial activity against ESBL positive Klebsiella pneumoniae C1914 assessed as inhibition of bacterial growth incubated for 24 to 48 hrs by microdilution broth method; type: functional, organism-based; settings: time 24-48 hrs; in short: as §5
[20] = tested on: Pseudomonas aeruginosa; experiment: Antibacterial activity against multidrug-resistant Pseudomonas aeruginosa A1245 assessed as inhibition of bacterial growth incubated for 24 to 48 hrs by microdilution broth method; type: functional, organism-based; settings: time 24-48 hrs; in short: as §7
[21] = tested on: Enterococcus faecium; experiment: Antibacterial activity against vancomycin-resistant Enterococcus faecium assessed as inhibition of bacterial growth incubated for 24 to 48 hrs by microdilution broth method; type: functional, organism-based; settings: time 24-48 hrs; in short: as §7
[22] = tested on: Mycobacterium kansasii; experiment: Antitubercular activity against Mycobacterium kansasii CNCTC My 235/80 assessed as inhibition of bacterial growth measured after 14 days of incubation by Sulas semisynthetic medium based assay; type: functional; settings: CNCTC My 235/80, 336 h, time 14 day; in short: as §4
[23] = tested on: Mycobacterium avium; experiment: Antitubercular activity against Mycobacterium avium CNCTC My 330/88 assessed as inhibition of bacterial growth measured after 14 days of incubation by Sulas semisynthetic medium based assay; type: functional; settings: CNCTC My 330/88, 336 h, time 14 day; in short: as §6
[24] = tested on: Staphylococcus epidermidis; experiment: Antibacterial activity against Staphylococcus epidermidis C1936 assessed as inhibition of bacterial growth incubated for 24 to 48 hrs by microdilution broth method; type: functional, organism-based; settings: time 24-48 hrs; in short: as §5
[25] = tested on: HepG2; experiment: Cytotoxicity against human HepG2 cells incubated for 24 hrs by MTT assay; type: functional, cell-based; settings: HepG2, 24 h
In short: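 HepG2 cells in DMEM with 10% FBS, seeded at 15 × 10³ cells/well and attached overnight. Exposed for 24 h to serial dilutions prepared from DMSO stocks, final DMSO ≤1%. Then given fresh medium with 0.5 mg/mL MTT for 1 h at 37 °C. Formazan dissolved in DMSO and read at 570 nm. IC50 from 4-parameter nonlinear regression; three independent experiments in triplicate, mean ± SD.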

## COc1ncnc(Cn2cc(C(=O)NCCO)c3ncc(C)cc32)c1C [TBA-7371]
[1]
  MIC: 640 ng/mL (≈ 1800 nM)

## O=c1nc(N2CCN(CC3CCCCC3)CC2)sc2c([N+](=O)[O-])cc(C(F)(F)F)cc12 [MACOZINONE]
[2]
  MIC: ≤ 0.19 ng/mL

## GENTAMICIN
[3]
  MIC99: 1 µM
[4]
  MIC99: 0.25 µM
[5]
  MIC99: 1 µM
[6]
  MIC99: 0.5 µM
[7]
  MIC99: 2 µM
[8]
  MIC99: 1 µM

## O=C1CCc2c(OC[C@]3(O)CCN(c4c(F)cc(Cl)cc4F)C[C@H]3O)ccc(F)c2N1 [QUABODEPISTAT]
[1]
  MIC: 0.5 ng/mL (≈ 1.09 nM)

## C[C@H]1COC2(CCN(c3nc(=O)c4cc(C(F)(F)F)cc([N+](=O)[O-])c4s3)CC2)O1 [BTZ-043]
[2]
  MIC: 1 ng/mL (≈ 2.32 nM)

## CCNc1nc(N2CCOCC2)nc2ncn(Cc3ccc4ccccc4n3)c12
[9]
  MIC99: 8 µM (≈ 3.12 µg/mL)
[10]
  MIC99: 4 µM (≈ 1.56 µg/mL)
[11]
  MIC99: 64 µM (≈ 24.9 µg/mL)
[12]
  MIC99: 64 µM (≈ 24.9 µg/mL)
[13]
  Activity: inactive
[14]
  Activity: inactive
[15]
  Selectivity Index: 24.08
[16]
  MIC99: > 250 µM
[17]
  Activity: inactive
[18]
  Activity: inactive
[19]
  Activity: inactive
[20]
  Activity: inactive
[21]
  Activity: inactive
[22]
  MIC99: 64 µM (≈ 24.9 µg/mL)
[23]
  MIC99: > 250 µM
[24]
  Activity: inactive
[25]
  IC50: 96.4 µM

## CCCNc1nc(N2CCOCC2)nc2ncn(Cc3ccc4ccccc4c3)c12
[9]
  MIC99: 4 µM (≈ 1.61 µg/mL)
[10]
  MIC99: 4 µM (≈ 1.61 µg/mL)
[11]
  MIC99: 8 µM (≈ 3.22 µg/mL)
[12]
  MIC99: 16 µM (≈ 6.44 µg/mL)
[13]
  Activity: inactive
[14]
  Activity: inactive
[15]
  Selectivity Index: 10.1
[16]
  MIC99: 125 µM (≈ 50.3 µg/mL)
[17]
  Activity: inactive
[18]
  Activity: inactive
[19]
  Activity: inactive
[20]
  Activity: inactive
[21]
  Activity: inactive
[22]
  MIC99: 8 µM (≈ 3.22 µg/mL)
[23]
  MIC99: 125 µM (≈ 50.3 µg/mL)
[24]
  Activity: inactive
[25]
  IC50: 40.5 µM

From ChEMBL document CHEMBL5620421, “2,6-Disubstituted 7-(naphthalen-2-ylmethyl)-7H-purines as a new class of potent antitubercular agents inhibiting DprE1” (Eur J Med Chem, 2023)
